From ChEMBL document CHEMBL1141712, “Kinase array design, back to front: biaryl amides” (Bioorg Med Chem Lett, 2008)

Columns and labels:
[1] = biological target: T1, Mitogen-activated protein kinase 14 (Homo sapiens, UniProt Q16539); assay: Displacement of fluorescent ATP competitive ligand from p38alpha
[2] = biological target: T2, Serine/threonine-protein kinase Sgk1 (Homo sapiens, UniProt O00141); assay: Inhibition of SGK1
T2 sequence (O00141 whole entry): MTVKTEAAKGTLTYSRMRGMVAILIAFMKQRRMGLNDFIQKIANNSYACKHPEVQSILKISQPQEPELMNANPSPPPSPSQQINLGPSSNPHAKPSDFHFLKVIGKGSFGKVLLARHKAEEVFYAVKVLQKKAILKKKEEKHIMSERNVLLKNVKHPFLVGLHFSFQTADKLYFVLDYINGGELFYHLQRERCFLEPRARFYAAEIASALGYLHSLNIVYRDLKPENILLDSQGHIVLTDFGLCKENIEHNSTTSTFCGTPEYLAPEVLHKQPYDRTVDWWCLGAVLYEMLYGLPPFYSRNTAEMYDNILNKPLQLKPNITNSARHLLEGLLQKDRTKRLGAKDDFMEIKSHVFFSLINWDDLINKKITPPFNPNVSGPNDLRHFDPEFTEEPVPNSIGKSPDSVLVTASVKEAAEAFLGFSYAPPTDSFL

[3] = biological target: Serine/threonine-protein kinase PLK1 (Homo sapiens, UniProt P53350); assay: Inhibition of PLK1
Serine/threonine-protein kinase PLK1, sequence (P53350 whole entry): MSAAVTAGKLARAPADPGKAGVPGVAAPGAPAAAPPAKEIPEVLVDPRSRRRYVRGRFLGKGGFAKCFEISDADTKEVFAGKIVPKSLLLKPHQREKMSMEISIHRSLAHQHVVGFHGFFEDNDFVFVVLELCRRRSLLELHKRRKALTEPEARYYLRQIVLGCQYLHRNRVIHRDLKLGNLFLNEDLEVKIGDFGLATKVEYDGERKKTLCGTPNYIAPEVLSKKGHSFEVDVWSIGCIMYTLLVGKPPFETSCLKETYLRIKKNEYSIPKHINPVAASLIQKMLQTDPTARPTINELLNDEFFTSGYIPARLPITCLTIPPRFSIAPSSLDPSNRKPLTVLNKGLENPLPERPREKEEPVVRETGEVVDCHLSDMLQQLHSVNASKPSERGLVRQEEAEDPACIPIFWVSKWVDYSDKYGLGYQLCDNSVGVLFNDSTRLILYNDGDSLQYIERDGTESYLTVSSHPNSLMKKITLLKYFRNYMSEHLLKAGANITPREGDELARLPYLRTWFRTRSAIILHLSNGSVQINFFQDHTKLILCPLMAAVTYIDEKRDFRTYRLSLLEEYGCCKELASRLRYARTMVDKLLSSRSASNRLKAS

[4] = biological target: Vascular endothelial growth factor receptor 2 (Homo sapiens, UniProt P35968); assay: Inhibition of VEGFR2
Vascular endothelial growth factor receptor 2, sequence (P35968 whole entry): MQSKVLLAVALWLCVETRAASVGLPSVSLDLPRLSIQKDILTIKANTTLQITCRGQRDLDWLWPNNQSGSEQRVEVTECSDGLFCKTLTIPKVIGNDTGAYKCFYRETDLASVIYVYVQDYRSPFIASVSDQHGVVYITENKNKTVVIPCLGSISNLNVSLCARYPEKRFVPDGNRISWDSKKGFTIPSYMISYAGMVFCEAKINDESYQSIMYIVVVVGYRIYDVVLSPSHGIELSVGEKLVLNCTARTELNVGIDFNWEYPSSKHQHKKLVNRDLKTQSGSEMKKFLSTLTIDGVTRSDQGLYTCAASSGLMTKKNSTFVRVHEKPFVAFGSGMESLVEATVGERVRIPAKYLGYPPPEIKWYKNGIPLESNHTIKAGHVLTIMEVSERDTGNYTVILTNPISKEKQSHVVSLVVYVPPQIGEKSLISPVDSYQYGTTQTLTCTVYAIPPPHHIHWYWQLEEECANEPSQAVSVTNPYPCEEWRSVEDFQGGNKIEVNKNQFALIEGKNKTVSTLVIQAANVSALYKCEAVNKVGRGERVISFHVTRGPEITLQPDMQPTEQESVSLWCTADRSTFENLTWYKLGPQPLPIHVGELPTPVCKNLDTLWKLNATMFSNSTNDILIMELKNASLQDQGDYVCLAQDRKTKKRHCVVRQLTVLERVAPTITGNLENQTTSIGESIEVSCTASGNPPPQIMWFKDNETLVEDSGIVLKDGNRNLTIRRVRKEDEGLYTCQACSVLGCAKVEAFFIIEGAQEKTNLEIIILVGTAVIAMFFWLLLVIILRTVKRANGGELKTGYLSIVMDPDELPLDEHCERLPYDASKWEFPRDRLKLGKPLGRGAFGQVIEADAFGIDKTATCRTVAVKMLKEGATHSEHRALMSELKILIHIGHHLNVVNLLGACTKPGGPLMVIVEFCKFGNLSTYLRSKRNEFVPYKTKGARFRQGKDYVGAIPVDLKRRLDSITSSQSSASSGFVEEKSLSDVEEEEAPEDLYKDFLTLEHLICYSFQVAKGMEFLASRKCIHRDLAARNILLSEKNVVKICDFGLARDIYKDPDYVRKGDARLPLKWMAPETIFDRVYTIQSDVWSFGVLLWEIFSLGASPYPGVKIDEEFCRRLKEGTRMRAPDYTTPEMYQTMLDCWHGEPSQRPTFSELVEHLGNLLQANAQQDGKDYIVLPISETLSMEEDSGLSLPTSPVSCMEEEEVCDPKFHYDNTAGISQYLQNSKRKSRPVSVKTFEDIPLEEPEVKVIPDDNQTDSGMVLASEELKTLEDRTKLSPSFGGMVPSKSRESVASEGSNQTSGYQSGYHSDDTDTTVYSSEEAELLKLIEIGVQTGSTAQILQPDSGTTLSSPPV

[5] = biological target: Cyclin-dependent kinase 2 (Homo sapiens, UniProt P24941); assay: Inhibition of CDK2
[6] = biological target: Macrophage colony-stimulating factor 1 receptor (Homo sapiens, UniProt P07333); assay: Inhibition of cFMS
Macrophage colony-stimulating factor 1 receptor, sequence (P07333 whole entry): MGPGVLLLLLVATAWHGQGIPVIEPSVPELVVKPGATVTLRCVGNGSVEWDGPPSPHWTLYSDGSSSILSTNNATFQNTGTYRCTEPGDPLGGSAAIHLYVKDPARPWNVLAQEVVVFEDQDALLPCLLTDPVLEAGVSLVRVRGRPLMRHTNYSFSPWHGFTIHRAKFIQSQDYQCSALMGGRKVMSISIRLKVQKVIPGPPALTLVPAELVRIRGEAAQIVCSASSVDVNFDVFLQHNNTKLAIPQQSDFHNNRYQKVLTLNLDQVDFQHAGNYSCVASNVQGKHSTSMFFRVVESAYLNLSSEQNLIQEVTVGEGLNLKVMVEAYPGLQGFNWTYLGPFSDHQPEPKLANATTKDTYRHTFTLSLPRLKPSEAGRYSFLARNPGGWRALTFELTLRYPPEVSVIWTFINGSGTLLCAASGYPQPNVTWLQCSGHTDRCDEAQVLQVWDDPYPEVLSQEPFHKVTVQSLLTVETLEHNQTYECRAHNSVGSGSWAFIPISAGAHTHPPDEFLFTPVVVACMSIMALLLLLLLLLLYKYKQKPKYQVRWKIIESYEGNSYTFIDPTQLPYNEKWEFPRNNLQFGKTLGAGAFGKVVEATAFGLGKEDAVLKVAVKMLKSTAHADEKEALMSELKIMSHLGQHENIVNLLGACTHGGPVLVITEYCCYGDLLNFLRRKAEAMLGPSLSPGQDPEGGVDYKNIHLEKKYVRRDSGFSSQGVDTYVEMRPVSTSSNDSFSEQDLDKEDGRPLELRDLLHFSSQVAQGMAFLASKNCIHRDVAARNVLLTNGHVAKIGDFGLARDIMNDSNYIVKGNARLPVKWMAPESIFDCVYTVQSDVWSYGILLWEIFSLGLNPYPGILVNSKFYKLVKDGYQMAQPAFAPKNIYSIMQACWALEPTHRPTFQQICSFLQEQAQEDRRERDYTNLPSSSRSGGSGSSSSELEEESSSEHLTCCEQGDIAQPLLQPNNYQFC

[7] = biological target: Epidermal growth factor receptor (Homo sapiens, UniProt P00533)
[8] = test system: Blood; assay: Inhibition of LPS-stimulated TNFalpha release in human whole blood; type: functional, tissue-based
[9] = biological target: Receptor tyrosine-protein kinase erbB-4 (Homo sapiens, UniProt Q15303); assay: Inhibition of ErbB4
Receptor tyrosine-protein kinase erbB-4, sequence (Q15303 whole entry): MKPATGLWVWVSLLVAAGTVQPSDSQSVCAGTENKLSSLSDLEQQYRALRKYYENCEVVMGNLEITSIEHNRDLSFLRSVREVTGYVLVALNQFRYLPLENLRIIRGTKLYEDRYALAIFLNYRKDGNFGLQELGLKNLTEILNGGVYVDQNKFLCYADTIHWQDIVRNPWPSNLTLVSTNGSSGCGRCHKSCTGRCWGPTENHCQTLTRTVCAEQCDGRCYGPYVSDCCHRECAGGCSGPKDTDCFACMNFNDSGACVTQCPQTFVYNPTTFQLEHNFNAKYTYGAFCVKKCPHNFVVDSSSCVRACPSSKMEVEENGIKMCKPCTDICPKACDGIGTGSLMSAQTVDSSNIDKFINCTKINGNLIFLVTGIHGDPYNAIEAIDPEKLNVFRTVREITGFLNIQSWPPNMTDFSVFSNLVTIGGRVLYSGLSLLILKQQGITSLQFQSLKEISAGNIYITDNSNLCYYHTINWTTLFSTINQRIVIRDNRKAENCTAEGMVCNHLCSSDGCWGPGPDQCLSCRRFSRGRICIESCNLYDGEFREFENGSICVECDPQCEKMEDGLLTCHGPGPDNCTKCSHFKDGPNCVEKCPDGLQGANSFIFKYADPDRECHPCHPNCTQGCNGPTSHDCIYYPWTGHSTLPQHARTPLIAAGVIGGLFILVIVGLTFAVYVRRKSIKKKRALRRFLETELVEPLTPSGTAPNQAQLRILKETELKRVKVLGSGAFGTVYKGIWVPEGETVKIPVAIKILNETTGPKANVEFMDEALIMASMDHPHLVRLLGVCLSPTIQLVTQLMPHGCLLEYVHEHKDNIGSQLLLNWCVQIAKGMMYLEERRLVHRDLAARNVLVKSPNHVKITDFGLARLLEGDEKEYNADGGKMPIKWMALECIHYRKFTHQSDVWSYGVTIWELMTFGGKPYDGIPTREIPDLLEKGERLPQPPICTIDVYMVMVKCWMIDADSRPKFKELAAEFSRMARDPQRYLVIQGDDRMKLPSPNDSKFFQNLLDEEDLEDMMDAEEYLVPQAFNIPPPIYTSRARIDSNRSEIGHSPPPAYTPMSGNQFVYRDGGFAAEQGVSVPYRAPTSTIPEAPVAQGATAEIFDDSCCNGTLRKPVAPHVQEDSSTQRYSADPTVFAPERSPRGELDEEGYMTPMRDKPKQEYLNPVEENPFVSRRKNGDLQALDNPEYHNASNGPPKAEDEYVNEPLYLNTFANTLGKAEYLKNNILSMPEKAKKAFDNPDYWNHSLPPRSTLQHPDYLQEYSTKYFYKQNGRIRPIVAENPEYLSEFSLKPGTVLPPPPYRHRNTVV

[10] = biological target: Tyrosine-protein kinase Lck (Homo sapiens, UniProt P06239)
[11] = test system: PBMC; assay: Inhibition of LPS-stimulated TNFalpha release in human PBMCs; type: functional, cell-based
[12] = biological target: Mitogen-activated protein kinase 10 (Homo sapiens, UniProt P53779); assay: Inhibition of JNK3
Mitogen-activated protein kinase 10, sequence (P53779 whole entry): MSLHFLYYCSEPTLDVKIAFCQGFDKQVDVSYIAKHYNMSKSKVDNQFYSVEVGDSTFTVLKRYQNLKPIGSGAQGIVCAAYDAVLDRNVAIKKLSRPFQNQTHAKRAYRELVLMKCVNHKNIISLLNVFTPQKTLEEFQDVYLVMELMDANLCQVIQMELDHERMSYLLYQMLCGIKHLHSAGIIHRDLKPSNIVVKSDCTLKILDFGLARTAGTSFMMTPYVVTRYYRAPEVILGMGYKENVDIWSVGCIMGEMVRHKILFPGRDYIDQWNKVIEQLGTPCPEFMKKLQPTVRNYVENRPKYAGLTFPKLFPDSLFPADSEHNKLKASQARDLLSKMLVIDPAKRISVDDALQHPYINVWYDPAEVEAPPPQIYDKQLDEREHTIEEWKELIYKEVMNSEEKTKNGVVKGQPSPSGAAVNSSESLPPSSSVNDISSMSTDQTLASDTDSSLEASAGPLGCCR

[13] = Volume of distribution at steady state in Lewis rat at 1 mg/kg, iv; type: ADME, organism-based; parameters: dose 1 mg/kg, route intravenous; conditions: in vivo, read-out: Vdss
Method in brief: (§1)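 Male Lewis rats were dosed at 1 mg/kg intravenously and orally, with compound given as a solution in 10% DMSO/70% PEG200/20% water. Blood was collected over 12 h, and parameters were derived from a composite blood sampling profile.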

[14] = AUC ( 0 to 12 hrs) in Lewis rat at 1 mg/kg, po; type: ADME, organism-based; parameters: time < 12 hr, dose 1 mg/kg, route oral; conditions: plasma
[15] = Oral bioavailability in Lewis rat at 1 mg/kg; type: ADME, organism-based; conditions: in vivo; method in brief: as §1
[16] = Terminal half life in Lewis rat at 1 mg/kg, iv; type: ADME, organism-based; parameters: dose 1 mg/kg, route intravenous; conditions: in vivo, read-out: beta t1/2 (converted); method in brief: as §1
[17] = biological target: Dual specificity mitogen-activated protein kinase kinase 1 (Homo sapiens, UniProt Q02750); assay: Inhibition of MEK1 by cRaf/mek/Erk cascade assay
[18] = Plasma clearance in Lewis rat at 1 mg/kg, iv; type: ADME, organism-based; parameters: dose 1 mg/kg, route intravenous; method in brief: as §1
[19] = biological target: T1, Mitogen-activated protein kinase 14; assay: Inhibition of p38alpha
Method in brief: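 p38α Ki determined by measuring displacement of a fluorescent ATP-competitive inhibitor from the enzyme. Impure products and those giving inconsistent assay results were excluded.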

T1 sequence (Q16539 whole entry): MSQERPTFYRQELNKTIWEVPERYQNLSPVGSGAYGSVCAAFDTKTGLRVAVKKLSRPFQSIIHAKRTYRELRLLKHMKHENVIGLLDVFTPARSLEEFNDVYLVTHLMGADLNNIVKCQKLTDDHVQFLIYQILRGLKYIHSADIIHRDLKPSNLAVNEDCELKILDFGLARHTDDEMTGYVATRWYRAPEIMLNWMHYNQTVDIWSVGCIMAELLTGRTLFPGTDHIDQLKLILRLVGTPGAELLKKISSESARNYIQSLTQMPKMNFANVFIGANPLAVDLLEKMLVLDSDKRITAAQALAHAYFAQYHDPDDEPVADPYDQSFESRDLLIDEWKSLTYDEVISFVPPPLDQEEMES

CCCCn1c(=O)[nH]c2cc(-c3cc(C(=O)Nc4cccc(N5CCOCC5)c4)ccc3C)ccc2c1=O
Ki [1]: 19 nM

Cc1ccc(NC(=O)c2ccc(CN3CCN(C)CC3)cc2)cc1-c1ccc2[nH]c(=O)ccc2c1
Ki [1]: > 2500 nM

Cc1ccc(C(=O)NC2CC2)cc1-c1ccc2cc[nH]c(=O)c2c1
Ki [1]: 420 nM

Cc1ccc(C(=O)Nc2cccc(N3CCOCC3)c2)cc1-c1ccc2cc[nH]c(=O)c2c1
Ki [1]: 18 nM

Cc1ccc(C(=O)NC2CC2)cc1-c1ccc2c(N)noc2c1
Ki [1]: 110 nM

Cc1ccc(C(=O)NC2CC2)cc1-c1ccc(-c2csc(N)n2)cc1
Ki [1]: 130 nM

Cc1ccc(NC(=O)c2ccnc(N3CCCC3)c2)cc1-c1ccc2cc[nH]c(=O)c2c1
Ki [1]: 2.4 nM

Cc1ccc(NC(=O)c2ccc(CN3CCN(C)CC3)cc2)cc1-c1ccc2cc[nH]c(=O)c2c1
Ki [1]: > 2500 nM

CCCCn1c(=O)[nH]c2cc(-c3cc(NC(=O)c4ccc(CN5CCN(C)CC5)cc4)ccc3C)ccc2c1=O
Ki [1]: 2000 nM

Cc1ccc(NC(=O)c2ccnc(N3CCCC3)c2)cc1-c1ccc2nc(N)[nH]c(=O)c2c1
Ki [1]: 6.8 nM

Cc1nc(-c2ccc(-c3cc(NC(=O)c4ccnc(N5CCCC5)c4)ccc3C)cc2)no1
Ki [1]: 1.1 nM

Cc1ccc(C(=O)NC2CC2)cc1-c1ccc2c(=O)n(CC3CC3)nnc2c1
IC50 [2]: 32000 nM | IC50 [3]: > 25000 nM | IC50 [4]: > 20000 nM | IC50 [5]: > 20000 nM | IC50 [6]: > 20000 nM | IC50 [7]: > 25000 nM | IC50 [8]: 500 nM | Ki [1]: 6 nM | IC50 [9]: > 25000 nM | IC50 [10]: > 16000 nM | IC50 [11]: 400 nM | IC50 [12]: > 16000 nM

Cc1ccc(NC(=O)c2ccc(CN3CCN(C)CC3)cc2)cc1-c1ccc2ccncc2c1
IC50 [2]: > 33000 nM | IC50 [3]: > 25000 nM | IC50 [4]: 800 nM | IC50 [5]: > 20000 nM | IC50 [6]: 4 nM | IC50 [7]: 700 nM | Ki [1]: 830 nM | IC50 [9]: 300 nM | IC50 [10]: 70 nM | IC50 [12]: > 16000 nM

Cc1nnc(-c2ccc(-c3cc(C(=O)NC4CC4)ccc3C)c(C)c2)o1
Vd [13]: 1.2 L/kg | IC50 [2]: > 33000 nM | IC50 [3]: > 25000 nM | AUC(0-t) at 12 h [14]: 4180 ng·h/mL | IC50 [4]: > 20000 nM | IC50 [5]: > 20000 nM | bioavailability [15]: 91% | IC50 [6]: > 20000 nM | half-life [16]: 4.6 h | IC50 [8]: 1000 nM | IC50 [11]: 100 nM | IC50 [17]: 20000 nM | clearance [18]: 3 mL/min/kg

Cc1ccc(NC(=O)c2ccnc(N3CCCC3)c2)cc1-c1ccc2onc(C)c2c1
Ki [1]: 160 nM

Cc1ccc(C(=O)Nc2cccc(N3CCOCC3)c2)cc1I
Ki [19]: > 2000 nM

Cc1nnc(-c2ccc(-c3cc(C(=O)Nc4cccc(N5CCOCC5)c4)ccc3C)c(C)c2)o1
IC50 [2]: > 33000 nM | IC50 [3]: > 25000 nM | IC50 [4]: 6000 nM | IC50 [5]: > 20000 nM | IC50 [6]: 700 nM | Ki [1]: 2.8 nM | IC50 [12]: > 16000 nM | IC50 [17]: 400 nM

Cc1ccc(C(=O)NC2CC2)cc1-c1ccc2c(=O)[nH]c(-c3cccs3)nc2c1
Ki [1]: 2.9 nM

Cc1ccc(C(=O)Nc2cccc(N3CCOCC3)c2)cc1-c1ccc(-c2csc(N)n2)cc1
Ki [1]: 20 nM

Cc1ccc(C(=O)Nc2cccc(N3CCOCC3)c2)cc1-c1ccc2c(N)noc2c1
Ki [1]: 19 nM

Cc1ccc(C(=O)NC2CC2)cc1-c1ccc2onc(C)c2c1
Ki [1]: 1100 nM

Cc1ccc(NC(=O)c2ccnc(N3CCCC3)c2)cc1-c1ccc(-c2csc(N)n2)cc1
Ki [1]: 6.7 nM

Cc1ccc(C(=O)NC2CC2)cc1-c1ccc2ccncc2c1
IC50 [2]: > 33000 nM | IC50 [3]: > 25000 nM | IC50 [4]: 500 nM | IC50 [5]: > 20000 nM | IC50 [6]: 600 nM | IC50 [7]: > 25000 nM | IC50 [8]: 100 nM | Ki [1]: 11 nM | IC50 [9]: > 25000 nM | IC50 [10]: 3000 nM | IC50 [11]: 100 nM | IC50 [12]: > 16000 nM

Cc1ccc(C(=O)NC2CC2)cc1-c1ccc2[nH]ncc2c1 [GW820759X]
Ki [1]: 87 nM
